Reference: ChEMBL document CHEMBL1130250, “NAcSDKP analogues resistant to angiotensin-converting enzyme” (J Med Chem, 1997)
Peptide text beside a SMILES is read from it. * marks the point of attachment. Pyrrolidide = C1CCN(*)C1

Tests used:
[1] = biological target: T1, Angiotensin-converting enzyme (Oryctolagus cuniculus) (UniProt P12822); test: In vitro stability of compound (50 uM) to inhibit NAcSDKP hydrolysis by rabbit lung Angiotensin I converting enzyme after 30 minutes incubation
T1 sequence (whole entry): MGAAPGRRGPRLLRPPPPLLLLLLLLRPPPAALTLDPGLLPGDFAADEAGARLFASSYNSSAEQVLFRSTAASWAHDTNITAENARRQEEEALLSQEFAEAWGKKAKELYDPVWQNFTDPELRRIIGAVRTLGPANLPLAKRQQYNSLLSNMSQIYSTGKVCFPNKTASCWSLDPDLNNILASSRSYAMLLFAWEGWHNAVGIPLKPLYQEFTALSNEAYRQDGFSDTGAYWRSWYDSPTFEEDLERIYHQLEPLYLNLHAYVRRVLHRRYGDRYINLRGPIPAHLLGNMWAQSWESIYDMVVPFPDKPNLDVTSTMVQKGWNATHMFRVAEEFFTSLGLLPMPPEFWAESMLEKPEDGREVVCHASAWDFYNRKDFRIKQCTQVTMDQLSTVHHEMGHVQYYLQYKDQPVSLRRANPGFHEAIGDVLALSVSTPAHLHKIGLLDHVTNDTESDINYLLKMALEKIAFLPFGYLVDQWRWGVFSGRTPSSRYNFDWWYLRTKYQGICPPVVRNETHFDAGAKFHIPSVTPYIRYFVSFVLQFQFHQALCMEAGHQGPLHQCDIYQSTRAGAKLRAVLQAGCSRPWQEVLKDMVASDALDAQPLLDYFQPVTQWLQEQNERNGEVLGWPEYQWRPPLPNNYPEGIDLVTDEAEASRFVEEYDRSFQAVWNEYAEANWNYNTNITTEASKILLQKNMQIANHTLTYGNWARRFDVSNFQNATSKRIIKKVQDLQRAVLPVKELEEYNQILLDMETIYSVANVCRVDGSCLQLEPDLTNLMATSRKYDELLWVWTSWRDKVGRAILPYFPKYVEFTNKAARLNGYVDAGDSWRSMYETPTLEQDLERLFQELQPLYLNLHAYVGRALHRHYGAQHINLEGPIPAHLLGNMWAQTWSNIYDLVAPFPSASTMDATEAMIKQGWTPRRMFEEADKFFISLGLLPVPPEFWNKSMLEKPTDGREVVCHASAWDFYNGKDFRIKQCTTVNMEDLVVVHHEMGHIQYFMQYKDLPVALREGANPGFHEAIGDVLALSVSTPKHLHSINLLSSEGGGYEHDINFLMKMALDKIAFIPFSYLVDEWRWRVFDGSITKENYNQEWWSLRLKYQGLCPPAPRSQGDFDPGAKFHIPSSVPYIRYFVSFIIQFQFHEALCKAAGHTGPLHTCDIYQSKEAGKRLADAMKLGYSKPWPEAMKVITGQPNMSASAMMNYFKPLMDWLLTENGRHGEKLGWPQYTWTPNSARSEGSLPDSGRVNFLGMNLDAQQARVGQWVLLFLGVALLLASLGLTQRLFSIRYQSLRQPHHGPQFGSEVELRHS
Summary of the method: (§1)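 Rabbit lung ACE (0.1 unit/mL final) in Tris-maleate buffer pH 7 (100 mM Tris, 50 mM NaCl, 10^-5 M ZnSO4). Analogue (final 0.5, 5 or 50 µM) preincubated with enzyme 30 min at 37 °C. NAcSD[3H]KP (tritium on lysine side chain) plus cold peptide, 5 µM final, then added for 30 min at 37 °C. Frozen at -80 °C and run on high-voltage paper electrophoresis. Residual labelled substrate radioactivity compared with t=0. Duplicates, mean of two experiments.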

[2] = biological target: T1, Angiotensin-converting enzyme (Oryctolagus cuniculus); test: In vitro stability of compound (51 uM) to inhibit NAcSDKP hydrolysis by rabbit lung Angiotensin I converting enzyme after 30 minutes incubation; summary of the method: as §1
[3] = biological target: T1, Angiotensin-converting enzyme (Oryctolagus cuniculus); test: In vitro stability of compound toward enzymatic degradation by rabbit lung Angiotensin I converting enzyme after 24 hr incubation
Summary of the method: (§2)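 Degradation assay: rabbit lung ACE preincubated 30 min at 37 °C in Tris-maleate pH 7 (100 mM Tris, 50 mM NaCl, 10^-5 M ZnSO4). Peptide then added at 50 µM final with enzyme at 0.1 unit/mL, 37 °C for 30 min or 24 h. Stopped with 1% TFA, then RP-HPLC at 215 nm. Residual intact peptide read from peak area against t=0 and a 5-50 calibration curve. Mean of two experiments in triplicate.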

[4] = biological target: T1, Angiotensin-converting enzyme (Oryctolagus cuniculus); test: In vitro stability of compound (0.5 uM) to inhibit NAcSDKP hydrolysis by rabbit lung Angiotensin I converting enzyme after 30 minutes incubation; summary of the method: as §1
[5] = biological target: T1, Angiotensin-converting enzyme (Oryctolagus cuniculus); test: In vitro stability of compound toward enzymatic degradation by rabbit lung Angiotensin I converting enzyme after 30 minutes incubation; summary of the method: as §2
[6] = biological target: T1, Angiotensin-converting enzyme (Oryctolagus cuniculus); test: In vitro stability of compound (5 uM) to inhibit NAcSDKP hydrolysis by rabbit lung Angiotensin I converting enzyme after 30 minutes incubation; summary of the method: as §1

| SMILES | Residual peptide [1] [%] | Residual peptide [2] [%] | Residual peptide [3] [%] | Residual peptide [4] [%] | Residual peptide [5] [%] | Residual peptide [6] [%] |
| --- | --- | --- | --- | --- | --- | --- |
| CC(=O)N[C@@H](CO)CN[C@@H](CC(=O)O)C(=O)N[C@@H](CCCCN)C(=O)N1CCC[C@H]1C(=O)O | 46.7 | 54 | 97.6 | 46.9 | 99.7 | – |
| CC(=O)N[C@@H](CO)C(=O)N[C@@H](CC(=O)O)C(=O)N[C@@H](CCCCN)CN1CCC[C@H]1C(=O)O | 50.3 | – | 99.4 | 47.3 | 99.7 | 48.8 |
| CC(=O)N[C@@H](CO)C(=O)N[C@@H](CC(=O)O)C(=O)N[C@@H](CCCCN)C(=O)N1CCCC1 (Ac-Ser-Asp-Lys-Pyrrolidide) | – | – | 0 | – | 36.2 | – |
| CC(=O)N[C@@H](CO)C(=O)N[C@@H](CC(=O)O)C(=O)N[C@@H](CCCCN)C(=O)N1CCC[C@H]1C(=O)O (Ac-SDKP-OH) | – | – | – | – | 43.6 | – |
| CC(=O)N[C@@H](CO)C(=O)N[C@@H](CC(=O)O)C(=O)N[C@@H](CCCCN)C(=O)N1CCC[C@H]1C(N)=O (Ac-SDKP-NH2) | 49.7 | – | 96.7 | 46 | 99.9 | 50.1 |
| CC(=O)N[C@@H](CO)C(=O)N[C@H](CN[C@@H](CCCCN)C(=O)N1CCC[C@H]1C(=O)O)CC(=O)O | 41.7 | – | 100 | 46 | 100 | 49.3 |
